Test results reported in ChEMBL document CHEMBL3217512, “Indole/triazole conjugates are selective inhibitors and inducers of bacterial biofilms” (Medchemcomm, 2013).

How the values were obtained:
Escherichia coli [1] = assay: Antimicrobial activity against Escherichia coli K-12 ER2718 assessed as effect on planktonic growth at 50 uM after 2 to 24 hrs; assay type: organism-based
Procedure, shortened: (§1)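 Growth curve analysis of planktonic bacteria with each biofilm inducer at 50 μM, used to assess toxicity.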

Escherichia coli [2] = assay: Antimicrobial activity against Escherichia coli K-12 ER2718 assessed as effect on planktonic growth at IC50 after 2 to 24 hrs by colony count method; assay type: organism-based
Escherichia coli [3] = assay: Antimicrobial activity against Escherichia coli K-12 ER2718 assessed as effect on planktonic growth at PC75 after 2 to 24 hrs; assay type: organism-based; details: in vivo
Escherichia coli [4] = assay: Antimicrobial activity against Escherichia coli K-12 ER2718 assessed as effect on planktonic growth at PC25 after 2 to 24 hrs by colony count method; assay type: organism-based
Staphylococcus aureus [5] = assay: Antimicrobial activity against methicillin-resistant Staphylococcus aureus BAA 44 assessed as effect on planktonic growth at 50 uM after 2 to 24 hrs; assay type: organism-based
Procedure, shortened: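 Growth-curve analysis of planktonic MRSA in the presence of each biofilm inducer at 50 μM, to check for toxicity.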

Escherichia coli [6] = assay: Antimicrobial activity against Escherichia coli K-12 ER2718 assessed as effect on planktonic growth at PC50 after 2 to 24 hrs by colony count method; assay type: organism-based; details: in vivo
Staphylococcus aureus [7] = assay: Antimicrobial activity against Staphylococcus aureus 29213 assessed as effect on planktonic growth at PC50 after 2 to 24 hrs; assay type: organism-based; details: in vivo
Staphylococcus aureus [8] = assay: Antimicrobial activity against methicillin-resistant Staphylococcus aureus BAA 44 assessed as effect on planktonic growth at PC25 after 2 to 24 hrs; assay type: organism-based; details: in vivo
Staphylococcus aureus [9] = assay: Antimicrobial activity against Staphylococcus aureus 29213 assessed as effect on planktonic growth at PC25 after 2 to 24 hrs; assay type: organism-based; details: in vivo
Staphylococcus aureus [10] = assay: Antimicrobial activity against methicillin-resistant Staphylococcus aureus BAA 44 assessed as effect on planktonic growth at PC50 after 2 to 24 hrs; assay type: organism-based; details: in vivo
Acinetobacter baumannii [11] = assay: Induction of biofilm formation in Acinetobacter baumannii 19606 at 50 uM after 24 hrs by crystal violet staining-based assay relative to control; assay type: functional, ATCC 19606 = CIP 70.34 = JCM 6841
Procedure, shortened: (§2)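 Static biofilm assay with compounds at 50 μM and crystal violet read-out, relative to an untreated control. Compounds increasing biofilm by less than 50% were called inducers, and by more than 50% strong inducers.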

Staphylococcus aureus [12] = assay: Antimicrobial activity against Staphylococcus aureus 29213 assessed as effect on planktonic growth at PC75 after 2 to 24 hrs; assay type: organism-based; details: in vivo
Escherichia coli [13] = assay: Antimicrobial activity against Escherichia coli K-12 ER2718 assessed as effect on planktonic growth at PC75 after 2 to 24 hrs by colony count method; assay type: organism-based; details: in vivo
Escherichia coli [14] = assay: Antimicrobial activity against Escherichia coli K-12 ER2718 assessed as effect on planktonic growth at PC50 after 2 to 24 hrs; assay type: organism-based
Staphylococcus aureus [15] = assay: Induction of biofilm formation in Staphylococcus aureus 29213 at 50 uM after 24 hrs by crystal violet staining-based assay relative to control; assay type: functional; procedure, shortened: as §2
Staphylococcus aureus [16] = assay: Antimicrobial activity against methicillin-resistant Staphylococcus aureus BAA 44 assessed as effect on planktonic growth at PC50 after 2 to 24 hrs by colony count method; assay type: organism-based; details: in vivo
Staphylococcus aureus [17] = assay: Antimicrobial activity against Staphylococcus aureus 29213 assessed as effect on planktonic growth at PC25 after 2 to 24 hrs by colony count method; assay type: organism-based; details: in vivo
Staphylococcus aureus [18] = assay: Antimicrobial activity against methicillin-resistant Staphylococcus aureus BAA 44 assessed as effect on planktonic growth at IC50 after 2 to 24 hrs by colony count method; assay type: organism-based; details: in vivo
Acinetobacter baumannii [19] = assay: Antimicrobial activity against Acinetobacter baumannii 19606 assessed as effect on planktonic growth at PC75 after 2 to 24 hrs by colony count method; set-up: species or system ATCC 19606
Acinetobacter baumannii [20] = assay: Antimicrobial activity against Acinetobacter baumannii 19606 assessed as effect on planktonic growth at IC50 after 2 to 24 hrs; set-up: species or system ATCC 19606
Staphylococcus aureus [21] = assay: Antimicrobial activity against methicillin-resistant Staphylococcus aureus BAA 44 assessed as effect on planktonic growth at IC50 after 2 to 24 hrs; assay type: organism-based; details: in vivo
Staphylococcus aureus [22] = assay: Induction of biofilm formation in methicillin-resistant Staphylococcus aureus BAA 44 at 50 uM after 24 hrs by crystal violet staining-based assay relative to control; assay type: functional
Procedure, shortened: (§3)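 Static biofilm development in MRSA, read out by crystal violet staining against an untreated control. Initial screen at 150 μM. Inhibitors then went to dose-response, with IC50 taken as the concentration giving 50% inhibition of biofilm growth. Induction was judged at 50 μM: under 50% induction counted as "inducer", over 50% as "strong inducer".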

Acinetobacter baumannii [23] = assay: Antimicrobial activity against Acinetobacter baumannii 19606 assessed as effect on planktonic growth at PC25 after 2 to 24 hrs by colony count method; set-up: species or system ATCC 19606
Staphylococcus aureus [24] = assay: Antimicrobial activity against Staphylococcus aureus 29213 assessed as effect on planktonic growth at PC75 after 2 to 24 hrs by colony count method; assay type: organism-based; details: in vivo
Staphylococcus aureus [25] = assay: Antimicrobial activity against Staphylococcus aureus 29213 assessed as effect on planktonic growth at IC50 after 2 to 24 hrs; assay type: organism-based; details: in vivo
Acinetobacter baumannii [26] = assay: Antimicrobial activity against Acinetobacter baumannii 19606 assessed as effect on planktonic growth at PC25 after 2 to 24 hrs; set-up: species or system ATCC 19606
Acinetobacter baumannii [27] = assay: Antimicrobial activity against Acinetobacter baumannii 19606 assessed as effect on planktonic growth at PC50 after 2 to 24 hrs by colony count method; set-up: species or system ATCC 19606
Acinetobacter baumannii [28] = assay: Antimicrobial activity against Acinetobacter baumannii 19606 assessed as effect on planktonic growth at PC50 after 2 to 24 hrs; set-up: species or system ATCC 19606
Acinetobacter baumannii [29] = assay: Antimicrobial activity against Acinetobacter baumannii 19606 assessed as effect on planktonic growth at 50 uM after 2 to 24 hrs; set-up: species or system ATCC 19606; procedure, shortened: as §1
Escherichia coli [30] = assay: Antimicrobial activity against Escherichia coli K-12 ER2718 assessed as effect on planktonic growth at IC50 after 2 to 24 hrs; assay type: organism-based
Staphylococcus aureus [31] = assay: Antimicrobial activity against methicillin-resistant Staphylococcus aureus BAA 44 assessed as effect on planktonic growth at PC25 after 2 to 24 hrs by colony count method; assay type: organism-based; details: in vivo
Acinetobacter baumannii [32] = assay: Antimicrobial activity against Acinetobacter baumannii 19606 assessed as effect on planktonic growth at IC50 after 2 to 24 hrs by colony count method; set-up: species or system ATCC 19606
Staphylococcus aureus [33] = assay: Antimicrobial activity against Staphylococcus aureus 29213 assessed as effect on planktonic growth at IC50 after 2 to 24 hrs by colony count method; assay type: organism-based; details: in vivo
Staphylococcus aureus [34] = assay: Antimicrobial activity against Staphylococcus aureus 29213 assessed as effect on planktonic growth at 50 uM after 2 to 24 hrs; assay type: organism-based; procedure, shortened: as §1
Escherichia coli [35] = assay: Antimicrobial activity against Escherichia coli K-12 ER2718 assessed as effect on planktonic growth at PC25 after 2 to 24 hrs; assay type: organism-based
Acinetobacter baumannii [36] = assay: Antimicrobial activity against Acinetobacter baumannii 19606 assessed as effect on planktonic growth at PC75 after 2 to 24 hrs; set-up: species or system ATCC 19606
Staphylococcus aureus [37] = assay: Antimicrobial activity against methicillin-resistant Staphylococcus aureus BAA 44 assessed as effect on planktonic growth at PC75 after 2 to 24 hrs; assay type: organism-based; details: in vivo
Escherichia coli [38] = assay: Induction of biofilm formation in Escherichia coli K-12 ER2718 at 50 uM after 24 hrs by crystal violet staining-based assay relative to control; assay type: functional; procedure, shortened: as §2
Staphylococcus aureus [39] = assay: Antimicrobial activity against Staphylococcus aureus 29213 assessed as effect on planktonic growth at PC50 after 2 to 24 hrs by colony count method; assay type: organism-based; details: in vivo
Staphylococcus aureus [40] = assay: Antimicrobial activity against methicillin-resistant Staphylococcus aureus BAA 44 assessed as effect on planktonic growth at PC75 after 2 to 24 hrs by colony count method; assay type: organism-based; details: in vivo
Acinetobacter baumannii [41] = assay: Inhibition of biofilm formation in Acinetobacter baumannii 19606 at 150 uM after 24 hrs by crystal violet staining-based assay relative to control; assay type: functional; details: ATCC 19606 = CIP 70.34 = JCM 6841, 24 h
Staphylococcus aureus [42] = assay: Inhibition of biofilm formation in Staphylococcus aureus 29213 at 150 uM after 24 hrs by crystal violet staining-based assay relative to control; assay type: functional; details: Staphylococcus aureus, 29213, 24 h
Escherichia coli [43] = assay: Inhibition of biofilm formation in Escherichia coli K-12 ER2718 at 150 uM after 24 hrs by crystal violet staining-based assay relative to control; assay type: functional; details: K-12 ER2718, 24 h
Acinetobacter baumannii [44] = assay: Inhibition of biofilm formation in Acinetobacter baumannii 19606 after 24 hrs by crystal violet staining-based assay; assay type: functional; details: ATCC 19606 = CIP 70.34 = JCM 6841, 24 h
Procedure, shortened: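 Compounds active in the 150 μM screen were taken into dose-response studies under static conditions with a crystal violet read-out. IC50 is the concentration that inhibits 50% of biofilm growth relative to an untreated control.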

Staphylococcus aureus [45] = assay: Inhibition of biofilm formation in methicillin-resistant Staphylococcus aureus BAA 44 after 24 hrs by crystal violet staining-based assay; assay type: functional, organism-based; details: BAA 44, 24 h; procedure, shortened: as §3

Structure (SMILES) | Activity (Escherichia coli [2]) | Activity (Staphylococcus aureus [5]) | Activity (Staphylococcus aureus [7]) | Activity (Staphylococcus aureus [8]) | Activity (Staphylococcus aureus [9]) | Activity (Staphylococcus aureus [10]) | Activity (Staphylococcus aureus [12]) | Activity (Staphylococcus aureus [15]) [%] | Activity (Staphylococcus aureus [16]) | Activity (Staphylococcus aureus [17]) | Activity (Staphylococcus aureus [18]) | Activity (Acinetobacter baumannii [20]) | Activity (Staphylococcus aureus [21]) | Activity (Staphylococcus aureus [22]) [%] | Activity (Staphylococcus aureus [24]) | Activity (Staphylococcus aureus [25]) | Activity (Escherichia coli [30]) | Activity (Staphylococcus aureus [31]) | Activity (Acinetobacter baumannii [32]) | Activity (Staphylococcus aureus [33]) | other results
CCCCCCCc1ccc(C(=O)NCCn2cc(Cc3c(Br)[nH]c4ccccc34)nn2)cc1 | Non-toxic | Non-toxic | Non-toxic | Non-toxic | Non-toxic | Non-toxic | Non-toxic | <50 | Non-toxic | Non-toxic | Non-toxic | Non-toxic | Non-toxic | >50 | Non-toxic | Non-toxic | Non-toxic | Non-toxic | Non-toxic | Non-toxic | Activity (Escherichia coli [1]): Non-toxic; Activity (Escherichia coli [3]): Non-toxic; Activity (Escherichia coli [4]): Non-toxic; Activity (Escherichia coli [6]): Non-toxic; Activity (Acinetobacter baumannii [11]): <50%; Activity (Escherichia coli [13]): Non-toxic; Activity (Escherichia coli [14]): Non-toxic; Activity (Acinetobacter baumannii [19]): Non-toxic; Activity (Acinetobacter baumannii [23]): Non-toxic; Activity (Acinetobacter baumannii [26]): Non-toxic; Activity (Acinetobacter baumannii [27]): Non-toxic; Activity (Acinetobacter baumannii [28]): Non-toxic; Activity (Acinetobacter baumannii [29]): Non-toxic; Activity (Staphylococcus aureus [34]): Non-toxic; Activity (Escherichia coli [35]): Non-toxic; Activity (Acinetobacter baumannii [36]): Non-toxic; Activity (Staphylococcus aureus [37]): Non-toxic; Activity (Escherichia coli [38]): <50%; Activity (Staphylococcus aureus [39]): Non-toxic; Activity (Staphylococcus aureus [40]): Non-toxic
CCCCCCNC(=O)Cn1cc(Cc2c(Br)[nH]c3ccccc23)nn1 | Non-toxic | Non-toxic | – | Non-toxic | – | Non-toxic | – | – | Non-toxic | – | Non-toxic | Non-toxic | Non-toxic | <50 | – | Non-toxic | Non-toxic | Non-toxic | Non-toxic | Non-toxic | inhibition at 150 µM (Acinetobacter baumannii [41]): 17%; inhibition at 150 µM (Staphylococcus aureus [42]): < 5%; inhibition at 150 µM (Escherichia coli [43]): < 5%; Activity (Staphylococcus aureus [37]): Non-toxic; Activity (Staphylococcus aureus [40]): Non-toxic
O=C(Cn1cc(Cc2c(Br)[nH]c3ccccc23)nn1)Nc1ccccc1 | Non-toxic | – | Non-toxic | – | Non-toxic | – | Non-toxic | >50 | – | Non-toxic | Non-toxic | Non-toxic | Non-toxic | – | Non-toxic | Non-toxic | Non-toxic | – | Non-toxic | Non-toxic | IC50 (Acinetobacter baumannii [44]): 326 µM; IC50 (Staphylococcus aureus [45]): 151 µM; Activity (Staphylococcus aureus [34]): Non-toxic; inhibition at 150 µM (Escherichia coli [43]): 12%; Activity (Staphylococcus aureus [39]): Non-toxic
